# What was measured:
# Settings in all cases: stereoisomer not certain
# [1] = target: T1, UniProt Q8VG27
# T1 sequence (whole entry): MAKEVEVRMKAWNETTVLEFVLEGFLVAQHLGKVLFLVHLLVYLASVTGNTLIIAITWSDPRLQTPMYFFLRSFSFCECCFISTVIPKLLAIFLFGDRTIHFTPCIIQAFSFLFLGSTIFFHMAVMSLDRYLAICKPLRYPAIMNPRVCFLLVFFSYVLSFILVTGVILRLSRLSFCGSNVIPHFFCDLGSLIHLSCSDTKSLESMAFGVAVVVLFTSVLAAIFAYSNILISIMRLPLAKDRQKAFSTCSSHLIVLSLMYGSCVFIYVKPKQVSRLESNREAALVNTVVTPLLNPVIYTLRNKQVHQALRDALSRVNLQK
# Summary of the method: (§1)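 Assay methods differ from source to source, frequently being transient luciferase assays in mammalian cell lines. For each receptor–molecule pair, the label responsive (active) applies when the original authors judged the measured signal statistically different from baseline, and non-responsive (inactive) applies otherwise.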
# [2] = target: T2, UniProt Q8VG53
# T2 sequence (whole entry): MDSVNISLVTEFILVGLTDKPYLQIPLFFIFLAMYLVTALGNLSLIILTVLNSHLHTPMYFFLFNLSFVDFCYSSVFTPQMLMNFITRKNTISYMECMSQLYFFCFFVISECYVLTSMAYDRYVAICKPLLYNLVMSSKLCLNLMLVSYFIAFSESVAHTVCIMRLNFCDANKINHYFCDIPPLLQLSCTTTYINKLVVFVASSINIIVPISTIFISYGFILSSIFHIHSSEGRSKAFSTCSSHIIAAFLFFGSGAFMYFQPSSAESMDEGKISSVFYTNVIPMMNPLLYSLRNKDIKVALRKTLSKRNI
# Summary of the method: as §1
# [3] = target: T3, UniProt Q8VG64
# T3 sequence (whole entry): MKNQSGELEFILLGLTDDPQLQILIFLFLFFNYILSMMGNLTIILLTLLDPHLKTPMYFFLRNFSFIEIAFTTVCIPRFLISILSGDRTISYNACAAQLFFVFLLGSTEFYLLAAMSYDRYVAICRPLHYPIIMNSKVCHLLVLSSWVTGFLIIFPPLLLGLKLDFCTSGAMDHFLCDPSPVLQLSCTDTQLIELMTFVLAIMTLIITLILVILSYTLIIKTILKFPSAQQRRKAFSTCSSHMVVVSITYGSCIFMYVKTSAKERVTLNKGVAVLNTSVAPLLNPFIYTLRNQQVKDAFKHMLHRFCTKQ
# Summary of the method: as §1
# [4] = target: T4, UniProt Q8VGB9
# T4 sequence (whole entry): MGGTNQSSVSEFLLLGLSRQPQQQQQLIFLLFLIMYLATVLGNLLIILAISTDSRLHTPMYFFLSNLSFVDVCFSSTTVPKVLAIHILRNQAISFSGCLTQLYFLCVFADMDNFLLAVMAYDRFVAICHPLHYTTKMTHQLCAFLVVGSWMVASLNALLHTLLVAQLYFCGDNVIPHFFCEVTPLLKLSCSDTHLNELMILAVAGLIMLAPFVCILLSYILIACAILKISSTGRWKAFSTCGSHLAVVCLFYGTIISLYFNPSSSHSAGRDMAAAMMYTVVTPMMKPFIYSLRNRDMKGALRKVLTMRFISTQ
# Summary of the method: as §1
# [5] = target: T5, UniProt Q8VGC6
# T5 sequence (whole entry): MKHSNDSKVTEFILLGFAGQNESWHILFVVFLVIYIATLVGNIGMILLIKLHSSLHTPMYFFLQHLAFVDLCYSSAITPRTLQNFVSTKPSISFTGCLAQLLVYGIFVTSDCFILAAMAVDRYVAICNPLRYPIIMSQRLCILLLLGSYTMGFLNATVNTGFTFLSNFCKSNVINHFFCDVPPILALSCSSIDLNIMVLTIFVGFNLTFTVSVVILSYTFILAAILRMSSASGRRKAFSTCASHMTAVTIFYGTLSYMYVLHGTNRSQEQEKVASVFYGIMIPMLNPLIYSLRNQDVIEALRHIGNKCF
# Summary of the method: as §1
# [6] = target: T6, UniProt Q8VGJ3
# T6 sequence (whole entry): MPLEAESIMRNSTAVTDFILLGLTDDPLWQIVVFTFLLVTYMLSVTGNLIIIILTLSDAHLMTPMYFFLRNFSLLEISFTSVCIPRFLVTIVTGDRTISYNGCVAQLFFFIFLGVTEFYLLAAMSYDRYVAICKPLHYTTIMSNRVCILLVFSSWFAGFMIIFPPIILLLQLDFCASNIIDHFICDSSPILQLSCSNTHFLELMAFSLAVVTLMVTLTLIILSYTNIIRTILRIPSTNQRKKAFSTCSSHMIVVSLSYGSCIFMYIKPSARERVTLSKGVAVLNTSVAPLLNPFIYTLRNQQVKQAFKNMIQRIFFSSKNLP
# Summary of the method: as §1
# [7] = target: T7, UniProt Q8VGL0
# T7 sequence (whole entry): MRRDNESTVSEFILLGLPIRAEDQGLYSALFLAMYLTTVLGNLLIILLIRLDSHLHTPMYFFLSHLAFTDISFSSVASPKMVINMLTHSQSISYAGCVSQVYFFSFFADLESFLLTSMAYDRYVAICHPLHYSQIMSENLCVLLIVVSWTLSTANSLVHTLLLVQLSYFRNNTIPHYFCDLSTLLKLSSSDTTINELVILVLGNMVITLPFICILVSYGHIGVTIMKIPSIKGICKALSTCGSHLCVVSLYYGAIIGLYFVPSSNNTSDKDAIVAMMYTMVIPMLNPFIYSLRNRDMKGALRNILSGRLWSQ
# Summary of the method: as §1
# [8] = target: T8, UniProt Q8VG49
# T8 sequence (whole entry): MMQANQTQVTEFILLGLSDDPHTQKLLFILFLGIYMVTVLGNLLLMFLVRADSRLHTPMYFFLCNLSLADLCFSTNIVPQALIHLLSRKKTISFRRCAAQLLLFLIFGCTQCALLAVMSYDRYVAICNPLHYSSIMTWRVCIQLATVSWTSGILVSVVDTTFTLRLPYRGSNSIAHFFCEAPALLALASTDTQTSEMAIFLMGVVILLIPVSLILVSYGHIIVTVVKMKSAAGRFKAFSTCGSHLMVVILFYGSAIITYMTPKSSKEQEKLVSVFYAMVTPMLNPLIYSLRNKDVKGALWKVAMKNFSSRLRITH
# Summary of the method: as §1
# [9] = target: T9, UniProt Q8VG77
# T9 sequence (whole entry): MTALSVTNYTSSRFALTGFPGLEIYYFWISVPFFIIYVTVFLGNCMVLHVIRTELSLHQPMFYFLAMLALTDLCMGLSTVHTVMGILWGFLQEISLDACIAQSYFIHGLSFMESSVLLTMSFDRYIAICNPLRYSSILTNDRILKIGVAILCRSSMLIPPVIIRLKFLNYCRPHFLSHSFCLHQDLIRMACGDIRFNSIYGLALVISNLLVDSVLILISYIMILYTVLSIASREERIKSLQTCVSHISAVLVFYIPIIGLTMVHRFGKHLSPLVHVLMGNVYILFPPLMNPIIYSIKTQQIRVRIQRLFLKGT
# Summary of the method: as §1
# [10] = target: T10, UniProt Q8VG96
# T10 sequence (whole entry): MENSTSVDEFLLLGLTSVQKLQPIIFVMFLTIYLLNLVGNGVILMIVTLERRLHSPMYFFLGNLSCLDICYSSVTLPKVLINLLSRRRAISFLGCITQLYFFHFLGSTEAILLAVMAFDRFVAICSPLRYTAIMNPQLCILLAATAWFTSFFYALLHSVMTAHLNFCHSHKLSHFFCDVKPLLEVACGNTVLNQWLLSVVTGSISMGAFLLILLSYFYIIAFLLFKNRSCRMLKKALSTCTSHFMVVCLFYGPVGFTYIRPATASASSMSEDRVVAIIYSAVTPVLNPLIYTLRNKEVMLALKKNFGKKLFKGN
# Summary of the method: as §1
# [11] = target: T11, UniProt Q8VGD7
# T11 sequence (whole entry): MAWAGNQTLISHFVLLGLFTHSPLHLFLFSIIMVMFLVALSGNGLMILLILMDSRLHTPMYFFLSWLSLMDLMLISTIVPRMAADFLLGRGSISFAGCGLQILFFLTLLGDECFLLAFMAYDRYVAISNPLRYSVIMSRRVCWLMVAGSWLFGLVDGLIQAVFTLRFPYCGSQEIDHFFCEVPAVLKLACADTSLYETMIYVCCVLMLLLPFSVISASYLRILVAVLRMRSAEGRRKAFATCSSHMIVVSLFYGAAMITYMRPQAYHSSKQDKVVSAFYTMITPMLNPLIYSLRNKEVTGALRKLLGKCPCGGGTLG
# Summary of the method: as §1
# [12] = target: T12, UniProt Q8VGH1
# T12 sequence (whole entry): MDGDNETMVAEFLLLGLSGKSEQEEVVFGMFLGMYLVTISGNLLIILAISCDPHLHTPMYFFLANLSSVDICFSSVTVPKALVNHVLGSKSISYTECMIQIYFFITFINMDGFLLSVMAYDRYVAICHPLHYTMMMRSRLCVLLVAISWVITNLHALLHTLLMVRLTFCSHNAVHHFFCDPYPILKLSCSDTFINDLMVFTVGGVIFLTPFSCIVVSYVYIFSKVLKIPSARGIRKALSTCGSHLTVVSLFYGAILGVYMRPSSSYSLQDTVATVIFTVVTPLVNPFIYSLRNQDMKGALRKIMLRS
# Summary of the method: as §1
# [13] = target: T13, UniProt Q8VGJ1
# T13 sequence (whole entry): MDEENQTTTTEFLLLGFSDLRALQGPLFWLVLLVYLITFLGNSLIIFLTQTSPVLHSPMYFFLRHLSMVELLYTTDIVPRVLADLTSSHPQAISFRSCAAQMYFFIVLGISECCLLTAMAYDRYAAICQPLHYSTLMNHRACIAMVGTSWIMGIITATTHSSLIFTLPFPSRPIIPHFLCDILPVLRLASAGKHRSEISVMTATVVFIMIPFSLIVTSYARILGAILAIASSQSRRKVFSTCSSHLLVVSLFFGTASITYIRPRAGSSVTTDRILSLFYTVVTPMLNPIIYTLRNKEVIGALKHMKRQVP
# Summary of the method: as §1
# [14] = target: T14, UniProt Q8VGJ5
# T14 sequence (whole entry): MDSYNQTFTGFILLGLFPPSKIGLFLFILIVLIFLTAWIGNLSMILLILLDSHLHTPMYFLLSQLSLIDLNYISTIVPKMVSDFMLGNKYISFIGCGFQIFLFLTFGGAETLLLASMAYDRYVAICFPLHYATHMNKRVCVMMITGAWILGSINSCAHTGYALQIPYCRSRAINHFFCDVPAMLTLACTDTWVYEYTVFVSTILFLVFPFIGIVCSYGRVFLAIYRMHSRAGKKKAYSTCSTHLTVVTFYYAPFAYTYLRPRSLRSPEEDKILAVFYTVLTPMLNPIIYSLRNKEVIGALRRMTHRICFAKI
# Summary of the method: as §1
# [15] = target: T15, UniProt Q8VGL7
# T15 sequence (whole entry): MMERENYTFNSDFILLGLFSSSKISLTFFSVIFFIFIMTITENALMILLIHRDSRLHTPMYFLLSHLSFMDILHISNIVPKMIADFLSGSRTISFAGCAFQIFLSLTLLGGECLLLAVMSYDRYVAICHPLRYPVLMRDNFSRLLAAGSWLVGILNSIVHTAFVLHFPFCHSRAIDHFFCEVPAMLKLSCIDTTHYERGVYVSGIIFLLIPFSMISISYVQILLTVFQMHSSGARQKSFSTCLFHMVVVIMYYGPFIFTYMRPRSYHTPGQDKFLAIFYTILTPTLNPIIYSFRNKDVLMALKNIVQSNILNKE
# Summary of the method: as §1
# [16] = target: UniProt Q8VG28
# Sequence of UniProt Q8VG28 (Q8VG28 as listed by the source): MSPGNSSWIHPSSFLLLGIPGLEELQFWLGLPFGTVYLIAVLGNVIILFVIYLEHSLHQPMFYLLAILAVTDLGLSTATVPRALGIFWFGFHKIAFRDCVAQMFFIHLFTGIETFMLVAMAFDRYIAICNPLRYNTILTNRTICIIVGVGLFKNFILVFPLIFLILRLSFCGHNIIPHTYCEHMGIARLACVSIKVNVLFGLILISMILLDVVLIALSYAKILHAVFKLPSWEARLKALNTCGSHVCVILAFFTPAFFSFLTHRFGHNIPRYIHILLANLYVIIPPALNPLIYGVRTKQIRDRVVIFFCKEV
# Summary of the method: as §1
smiles,measurement,setting,value
COc1ccccc1,odorant receptor agonist call,[1],inactive
same,odorant receptor agonist call,[2],inactive
same,odorant receptor agonist call,[3],inactive
same,odorant receptor agonist call,[4],inactive
same,odorant receptor agonist call,[5],inactive
same,odorant receptor agonist call,[6],inactive
same,odorant receptor agonist call,[7],inactive
CCC(=O)OC(C)(C)C,odorant receptor agonist call,[5],inactive
CC1=CCC2CC1C2(C)C (centres undefined),odorant receptor agonist call,[5],inactive
CCC(C(=O)O)c1ccccc1 (centres undefined),odorant receptor agonist call,[8],inactive
same,odorant receptor agonist call,[9],inactive
same,odorant receptor agonist call,[10],inactive
same,odorant receptor agonist call,[5],inactive
same,odorant receptor agonist call,[11],inactive
same,odorant receptor agonist call,[12],inactive
same,odorant receptor agonist call,[13],inactive
same,odorant receptor agonist call,[14],inactive
same,odorant receptor agonist call,[7],inactive
same,odorant receptor agonist call,[15],inactive
CCCCCCCC(=O)[O-].[H+],odorant receptor agonist call,[16],active
same,odorant receptor agonist call,[8],inactive
same,odorant receptor agonist call,[9],inactive
same,odorant receptor agonist call,[10],inactive
same,odorant receptor agonist call,[5],inactive
same,odorant receptor agonist call,[11],inactive
same,odorant receptor agonist call,[12],inactive
same,odorant receptor agonist call,[13],inactive
same,odorant receptor agonist call,[14],inactive
same,odorant receptor agonist call,[7],inactive
same,odorant receptor agonist call,[15],inactive
CCCC(=O)OC,odorant receptor agonist call,[5],inactive
CCCCOC,odorant receptor agonist call,[5],inactive
CC(C)=CCCC(C)CC=O (centres undefined),odorant receptor agonist call,[5],inactive
CC(C)C12CCC(C)(CC1)O2,odorant receptor agonist call,[5],inactive

# From the M2OR odorant receptor database
